Active and inactive are the calls of the source.
How the values were obtained:
Assay type in all cases: functional, cell-based
[1] = tested on: PC-3; assay: Cytotoxicity against human PC3 cells at 20 to 25 uM measured after 48 hrs by SRB assay
Procedure, shortened: (§1)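 SRB screen in human cancer lines (U-251 glioblastoma, PC-3 prostate, K562 leukemia, HCT-15 colorectal, MCF-7 breast, SKLU-1 lung). 5000−7500 cells per well were preincubated 24 h at 37 °C, 5% CO2, then exposed to compound (20.0 or 25.0 μM) for 48 h. Cells were fixed and stained with sulforhodamine B, and absorbance was read at 515 nm.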

[2] = tested on: MCF7; assay: Cytotoxicity against human MCF7 cells at 20 to 25 uM measured after 48 hrs by SRB assay; procedure, shortened: as §1
[3] = tested on: U-251; assay: Cytotoxicity against human U251 cells at 20 to 25 uM measured after 48 hrs by SRB assay; procedure, shortened: as §1
[4] = tested on: K562; assay: Cytotoxicity against human K562 cells at 20 to 25 uM measured after 48 hrs by SRB assay; procedure, shortened: as §1
[5] = tested on: SK-LU-1; assay: Cytotoxicity against human SKLU1 cells at 20 to 25 uM measured after 48 hrs by SRB assay; procedure, shortened: as §1
[6] = tested on: HCT-15; assay: Cytotoxicity against human HCT15 cells at 20 to 25 uM measured after 48 hrs by SRB assay; procedure, shortened: as §1

Measured: Activity

C[C@@]12C[C@@]3(c4ccoc4)O[C@@]14CCC=C1C(=O)OC[C@]14CC[C@]2(C)O3
inactive: all assays above

COc1ccc(-c2cc(=O)c3c(O)c(OC)c(OC)cc3o2)cc1O
inactive: all assays above

COC1C=C([C@H]2C[C@]34[C@@H](O2)O[C@H](C[C@@]25COC(=O)[C@@H]2CC=C[C@H]53)[C@H]4C)C(=O)O1 (mixture of isomers)
inactive: all assays above

C[C@@H]1[C@H]2C[C@@]34COC(=O)[C@H]3CC=C[C@H]4[C@@]13C[C@H](C1=CC(O)OC1=O)O[C@H]3O2 (stereo not given in full)
inactive: all assays above

C[C@@H]1[C@H]2C[C@@]34COC(=O)[C@H]3CC=C[C@H]4[C@@]13C[C@H](c1ccoc1)O[C@H]3O2
inactive: all assays above

C[C@@H]1[C@H]2C[C@@]34COC(=O)[C@@H]3CC=C[C@H]4[C@@]13C[C@H](C1=CC(O)OC1=O)O[C@H]3O2 (stereo not given in full)
inactive: all assays above

C[C@@H]1[C@H]2C[C@@]34COC(=O)[C@H]3CC=C[C@H]4[C@@]13C[C@H](C1=CC(=O)OC1O)O[C@H]3O2 (stereo not given in full)
inactive: all assays above

C[C@@H]1[C@H]2C[C@@]34COC(=O)[C@@H]3CC=C[C@H]4[C@@]13C[C@H](C1=CC(=O)OC1O)O[C@H]3O2 (stereo not given in full)
inactive: all assays above

C[C@@H]1[C@H]2C[C@@]34COC(=O)[C@@H]3CC=C[C@H]4[C@@]13C[C@H](c1ccoc1)O[C@H]3O2
inactive: all assays above

C[C@@H]1[C@@H](C)O[C@@H]2O[C@@H](c3ccoc3)C[C@@]21c1cccc2c1COC2=O
inactive: all assays above
